Results as given in ChEMBL document CHEMBL3046889, “Structure-activity relationships of phenylcyclohexene and biphenyl antitubulin compounds against plant and mammalian cells” (Bioorg Med Chem Lett, 2001).
Active and inactive are the calls of the source. The rule behind the calls is not given here.

How the values were obtained:
HCT-116 = test: Antitumor activity against Homo sapiens (human) HCT116 cells; format: functional, cell-based
In short: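 Cytotoxicity toward human HCT116 colon cancer cells measured by sulforhodamine B assay in 96-well format.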

Nicotiana tabacum [1] = test: Inhibition of Nicotiana tabacum (tobacco) root growth assessed as inhibition of root elongation; format: functional, organism-based
In short: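 In vitro tobacco root growth assay on germinating seeds; root elongation scored, EC50 derived.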

Nicotiana tabacum [2] = test: Mitotic arrest in Nicotiana tabacum (tobacco) root suspension-cultured cells assessed as accumulation of cells in metaphase by cytological staining assay; format: functional
In short: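 Suspension-cultured tobacco cells were treated with the compound, and their chromosomes were cytologically stained. The read-out was mitotic index, meaning the fraction of cells in mitosis, with arrest scored as cells accumulating in metaphase.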

Tubulin (Bos taurus) [3] = test: Displacement of [3H]colchicine from Bos taurus (bovine) brain tubulin by competition assay
Tubulin (Bos taurus) [4] = test: Inhibition of Bos taurus (bovine) brain tubulin polymerization at 200 uM

SMILES	EC50 (HCT-116; Homo sapiens, HCT-116)	EC50 (Nicotiana tabacum [1]; Nicotiana tabacum)	EC50 (HCT-116; hct-116)	other results
COc1ccc(-c2ccc(OC)c(OC)c2OC)c(C#N)c1	0.58 µM	> 100 µM		
COc1ccc([C@@H]2CC=CC[C@H]2[N+](=O)[O-])c(OC)c1OC (racemic) [listing 1 of 2 here]				Activity (Nicotiana tabacum [2]): Active; inhibition (Tubulin (Bos taurus) [3]): Active; inhibition (Tubulin (Bos taurus) [4]): Active
COc1ccc(-c2ccccc2[N+](=O)[O-])c(OC)c1OC	19.6 µM	52 µM		
COc1ccc(-c2ccc(OC)c(OC)c2OC)cc1 [2,3,4,4'-TETRAMETHOXYBIPHENYL]	1.52 µM	> 100 µM		
COc1ccc(-c2ccccc2C#N)c(OC)c1OC	13.8 µM	> 100 µM		
COc1ccc(C2CC=CCC2C#N)c(OC)c1OC (mixture of isomers)	113 µM	2.29 µM		inhibition (Tubulin (Bos taurus) [4]): Active
O=[N+]([O-])[C@@H]1CC=CC[C@H]1c1ccccc1 (mixture of isomers)	174 µM	> 100 µM		
COc1ccc([C@H]2CC=CC[C@H]2C#N)c(OC)c1OC (single isomer, unassigned)			142 µM	
COc1ccc([C@@H]2CC=CC[C@H]2[N+](=O)[O-])c(OC)c1OC (single isomer, unassigned; enantiomer I)			79 µM	EC50 (Nicotiana tabacum [1]): 0.1 µM
COc1ccc(-c2ccc(OC)c(OC)c2OC)c(C)c1	0.78 µM	> 100 µM		
COc1ccc([C@H]2CC=CC[C@@H]2C#N)c(OC)c1OC (single isomer, unassigned; enantiomer II)			47 µM	EC50 (Nicotiana tabacum [1]): 7.17 µM
COc1cccc([C@@H]2CC=CC[C@H]2[N+](=O)[O-])c1 (racemic)	143 µM	3.78 µM		
COc1ccc(-c2ccc(OC)c(OC)c2OC)c([N+](=O)[O-])c1	2.65 µM	> 100 µM		
COc1ccc([C@H]2CC=CC[C@H]2C#N)c(OC)c1OC (single isomer, unassigned; enantiomer II)		> 25 µM	45 µM	
COc1ccc([C@@H]2CC=CC[C@H]2[N+](=O)[O-])c(OC)c1OC (racemic) [listing 2 of 2 here]			85 µM	EC50 (Nicotiana tabacum [1]): 0.27 µM
COc1ccc([C@@H]2CC=CC[C@H]2[N+](=O)[O-])c(OC)c1OC (single isomer, unassigned)	71 µM			EC50 (Nicotiana tabacum [1]): 1.96 µM
COc1cc2c(c(OC)c1OC)-c1ccc(OC)c(=O)cc1[C@@H](NC(C)=O)CC2 [COLCHICINE]	0.02 µM	356 µM		Activity (Nicotiana tabacum [2]): Active
COc1ccc([C@H]2CC=CC[C@@H]2C#N)c(OC)c1OC (single isomer, unassigned; enantiomer I)			136 µM	EC50 (Nicotiana tabacum [1]): 0.667 µM
